Results reported in ChEMBL document CHEMBL4513216, “Probing the Open Global Health Chemical Diversity Library for Multistage-Active Starting Points for Next-Generation Antimalarials” (ACS Infect Dis, 2020).

Test: Toxicity liver stage against HepG2, at 10uM
Assay type: cell-based
Design: test concentration 10 uM, cell line HepG2-A16-CD81EGFP
Details: human, HepG2-A16-CD81EGFP cells; read-out: INHIBITION
Method in brief: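 Uninfected HepG2-A16-CD81EGFP cells, 3 × 10^3 per well, 1536-well, plated on prespotted compound at 10 μM final, parasite-free screening media added to match infected plates; puromycin 10 μM positive, DMSO 0.5% negative; run in parallel with 48 h PbLuc assay at 37 °C, 5% CO2; viability by CellTiter-Glo luminescence, normalized to controls.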

| Structure (SMILES) | cytotoxicity at 10 µM |
| --- | --- |
| Cc1nnc(NC(=O)NCC(C)N2CCOCC2)s1 (stereo not given) | -10.6% |
| CN(C)c1cccc(C2CCCN2S(N)(=O)=O)c1 (stereo not given) | -5.44% |
| O=C(c1cccnc1)N1CCC(c2nc(O)cc(-c3ccncc3)n2)C1 (stereo not given) | -20.8% |
| Cc1ccoc1C(=O)N1C[C@H](OCC2CC2)[C@H]2OCCC[C@H]21 | 2.89% |
| CCCN1C[C@@H]2CC[C@H]1CN(Cc1cccc(O)c1)C2 | -122% |
| CC(C)Oc1ccc(CC2=N[C@](C)(CO)CO2)cc1 | 16.3% |
| O=C(c1ccno1)N1CC[C@@H]2CN(C3CCOCC3)CCO[C@@H]2C1 | -102% |
| Cc1nc(O)cc(C2CCN(C(=O)C(C)Cn3nc(C)nc3C)CC2)n1 (stereo not given) | -1.89% |
| CCC(=O)N1CCCC(c2nc(N(C)C)ncc2-c2ccc(F)cc2)C1 (stereo not given) | 28.1% |
| Cc1nc(C)c(CCNC(=O)NC2CC(=O)N(C(C)(C)C)C2)s1 (stereo not given) | -1.08% |
| OC1CCN(Cc2ccnc(-c3cccnc3)n2)CC1 | -20.7% |
| CCC(=O)N1CCN(c2ncnc3cc4c(cc23)OCCO4)CC1 | 10.2% |
| COc1cccc(CNC(=O)c2cc(C)nc(N3CCCC3)n2)c1 | 23.1% |
| CCN1CCN2CCCN(S(=O)(=O)c3cccc(F)c3)C2C1=O (stereo not given) | 5.18% |
| CN1CCCN(C(=O)c2nc3c(o2)CN(C(=O)c2cccnc2)C3)CC1 | 2.75% |
| CC(C)C[C@@H](N)C(=O)N(C)Cc1csc(C(C)C)n1 | -127% |
| Clc1ccccc1-c1nc(CNC2CCc3ncnn3C2)co1 (stereo not given) | -7.6% |
| CC(Cc1ccc(Cl)cc1)N(C)C(=O)NCCS(C)(=O)=O (stereo not given) | 0.606% |
| CC(C)CCN1CCN(C(=O)c2cccnc2-n2cncn2)CC1 | 6.37% |
| COc1ccc(OC)c(CNC2CCCc3nc(N(C)C)ncc32)c1 (stereo not given) | -11.2% |
| CCc1nc(CN2CCN(c3ncnc4cc(F)ccc34)CC2)no1 | 41.5% |
| CCN1CCN(c2ccc(F)cc2C(C)NCc2ccnn2C)CC1 (stereo not given) | -8.33% |

| Structure (SMILES) | cytotoxicity at 10 µM |
| --- | --- |
| O=C(c1cn(-c2cc(N3CCOCC3)ncn2)cn1)N1CCSCC1 | -18.3% |
| Cc1ccc(F)c(C(=O)N2C[C@@H](C(=O)O)[C@H](c3ccccc3)C2)c1Cl | -6.06% |
| Cc1ccc(Cn2c(=O)[nH]c3csnc3c2=O)cc1 | 2.93% |
| O=C(CCc1ccc(-n2cnnn2)cc1)Nc1nncs1 | -1.14% |
| COc1ccc2c(c1)C1(CCNCC1)CC2NC1CC1 (stereo not given) | -117% |
| CN(C)S(=O)(=O)c1ccc2c(c1)N(Cc1nccn1C)CC2 | -3.42% |
| Cn1ncnc1NS(=O)(=O)c1ccccc1 | 8.26% |
| N#Cc1nccnc1N1CCC(OCCCc2ccccc2)C1 (stereo not given) | 4.31% |
| CCc1cc(=O)[nH]c(SCc2ccccn2)n1 | -0.543% |
| COc1ccccc1CN(C)C(=O)C[S+]([O-])Cc1cc(C)on1 (stereo not given) | 0.788% |
| Cc1nc(C)n(CC2CN(CCOc3ccccc3C#N)CCO2)n1 (stereo not given) | -7.45% |
| CCc1nc2n(n1)CC(Nc1nc(C)cc(N(C)C)n1)CC2 (stereo not given) | 5.02% |
| COCCN1C[C@@H]2[C@@H](OC)CCN(C(=O)Cc3ccsc3)[C@@H]2C1 | 7.68% |
| CSc1ccccc1-n1ccnc1-c1cn(C2CCNCC2)nn1 | -0.67% |
| Cn1cc(N2CC3(CCN(Cc4cccs4)CC3)OCC2=O)cn1 | -8.13% |
| Cc1n[nH]cc1CNCC1(c2ccc3c(c2)OCO3)CCOCC1 | 7.73% |
| CC1=C[C@@H](CC#N)[C@H](C(C)C)C[C@H]1CC(=O)N1CCN(C)CC1 | -4.42% |
| Cc1nn(C)c(=O)c2nn(-c3ccc(F)cc3)c(C)c12 | -0.839% |
| CCS(=O)(=O)N1CCC(c2nccn2Cc2ccccn2)CC1 | 6.27% |
| Cc1nc(C)c(CC(=O)Nc2nnc(C(C)C)s2)c(=O)[nH]1 | -7.16% |
| CCOC(=O)C1CCN(C(=O)CN2CCCC2Cc2ccccc2)CC1 (stereo not given) | 12.7% |
| COCCCN1CCCC2(CCN(S(=O)(=O)c3cccnc3)C2)C1=O (stereo not given) | 8.21% |

| Structure (SMILES) | cytotoxicity at 10 µM |
| --- | --- |
| Cn1ccc(C(=O)N2C[C@@H]3OCCN(c4ncccn4)[C@@H]3C2)n1 | 5.7% |
| Cc1noc(C)c1CN(C)C(=O)COc1cccc(C#N)c1 | 5.3% |
| CC(O)CN1CCN(Cc2coc(-c3ccccc3)n2)CC1 (stereo not given) | -5.93% |
| Fc1ccc(NCc2ncc[nH]2)cc1Br | 3.76% |
| CCc1nc(CN(Cc2cccs2)CC2CCCO2)no1 (stereo not given) | 2.26% |
| O=S(=O)(CC1CC1)c1ncc(CN2CCSCC2)n1CC1CCCO1 (stereo not given) | -1.07% |
| Cc1ccc(C(=O)NC2CCN(Cc3noc(C(C)(C)C)n3)CC2)s1 | 1.33% |
| N#Cc1cccc(C(=O)N2CCCC(O)(CO)CC2)c1 (stereo not given) | 1.29% |
| Cc1nc(C)n(CC2CCCCN2CCCS(=O)(=O)N(C)C)n1 (stereo not given) | -18.5% |
| CCS(=O)(=O)c1ccc2oc([C@H]3CCN(Cc4ccccn4)C3)nc2c1 | -0.125% |
| CN(C)c1ncnc2c1CCN(C(=O)c1cccnc1)CC2 | -79.8% |
| CCC(CC)Cn1ncc(N2CCOCC2)cc1=O | -3.46% |
| CCn1ccnc1CN1CCN(C(C)C(=O)N2CCC(C)CC2)CC1 (stereo not given) | -10.7% |
| COCC(=O)N1CCC2(COCc3cnc(-c4ccccc4)nc32)C1 (stereo not given) | 2.65% |
| NC(=O)CN1CCCC(C(=O)N2CCC(O)(Cc3ccccc3)CC2)C1 (stereo not given) | -7.36% |
| Cn1ncc(C2CC(=O)NCc3nc4sccn4c32)c1C1CC1 (stereo not given) | -5.01% |
| CC(=O)NC(=O)C1(CCCc2ccncc2)CCN1 (stereo not given) | -24.5% |
| CN(C)C(=O)CN1C[C@H]2CC[C@@H](C1)N(Cc1c(Cl)cncc1Cl)C2 | 6.02% |
| COCCCNS(=O)(=O)c1cc(C)sc1C | -11.6% |
| CC(C)(C)c1n[nH]c(C2CN(C(=O)c3cnc[nH]3)CCO2)n1 (stereo not given) | 0.152% |
| CC1CN=C(N2CCN(C(=O)Nc3nc(-c4ccccc4)ns3)CC2)S1 (stereo not given) | 10.6% |
| CC(C)c1nn(C)c(N(C)C)c1CNCC(O)c1ccccc1F (stereo not given) | -5.87% |

| Structure (SMILES) | cytotoxicity at 10 µM |
| --- | --- |
| CCOCc1nc2c(c(N3CC=CC3)n1)CCN(CC1CC1)CC2 | -21.2% |
| Cc1noc(C(C)N2CCN(CCn3ccccc3=O)CC2)n1 (stereo not given) | 5.31% |
| CC(C)N1CCC(Cc2cc(-c3cc(F)ccc3C(=O)O)ncn2)C1 (stereo not given) | 7.49% |
| O=c1cc2c(nn1CN1CCN(c3ccc(F)cc3)CC1)CCC2 | -2.15% |
| CC[C@H](C)[C@@H](CO)NC(C)Cc1ccc(Cl)cc1 (stereo not given in full) | -10.6% |
| O=C(c1nc(-c2ccc3cc[nH]c3c2)no1)N1CCCC1 | -3.29% |
| Cn1cc(C(=O)NC[C@@H]2OC[C@H]3CN(Cc4ccco4)CC[C@H]32)cn1 | -13.4% |
| CCOc1ccc(C#N)cc1NCC(=O)NC(=O)NC | -8.35% |
| CCCNC(=O)COc1cccc(-c2nc(C(C)C)no2)c1 | -77.9% |
| O=C(c1ccco1)N1CCc2onc(CN3CCCC3)c2C1 | 4.38% |
| O=C(CN1CCc2ccccc21)NCc1ccc(Cl)cc1 | 12.4% |
| CN(C)CCOCC1CN(CC2CCOCC2)Cc2nnn(C)c21 (stereo not given) | 3.01% |
| Cn1cc(S(=O)(=O)NC(=O)C2(c3cccc(Cl)c3)CC2)cn1 | -10% |
| O=C(Nc1ccc(-c2cnc(NCCO)nc2)cc1)[C@@H]1CCCCN1 | -5.08% |
| Cc1c(Cl)cccc1S(=O)(=O)N1CCC(S(=O)(=O)c2nncn2C)CC1 | 1.06% |
| Cc1nc(C2CCNCC2)cc(N2CCCC(C(=O)NCCCO)C2)n1 (stereo not given) | -124% |
| Cn1cccc1C(=O)N1C[C@H]2CN(CCN3CCCC3)C(=O)[C@H]2C1 | -119% |
| Cc1ncsc1CCC(=O)NCc1csc(N(C)C)n1 | 1.31% |
| O=C(c1cscn1)N1CC[C@H]2C[C@@H](c3ccncn3)O[C@@H]2C1 | -76.6% |
| COCCN1CCC(CN(CC2CCCO2)C(=O)Cc2cccs2)CC1 (stereo not given) | -0.894% |
| CCc1ccc(C(=O)N2CCCCC2CNS(C)(=O)=O)o1 (stereo not given) | -0.95% |
| CN(CCCc1ccccc1)C(=O)c1cn2c(n1)CNCC2 | -52.4% |

| Structure (SMILES) | cytotoxicity at 10 µM |
| --- | --- |
| CC(C)NC(=O)c1cc(Br)c2c(c1)OCCO2 | -13.3% |
| Cc1ccc(NC2CCN(C(=O)CCCc3cccs3)CC2)nn1 | -8.49% |
| COc1ccc2c(C)c(C(=O)NC3CCOCC3)oc2c1 | 15.2% |
| CCN1c2ccc(-c3cncn3CC(=O)NC(C)(C)C)cc2CC1C (stereo not given) | -0.579% |
| CCc1ccc(CNC(=O)N2CCN(Cc3cc(C)no3)CC2)s1 | 1.45% |
| Cc1noc(C)c1CNC(=O)Nc1ccc(N2CCSCC2)cc1 | -1.61% |
| Cc1cccc(N2CC3(CCN(S(=O)(=O)C4CC4)C3)C2)n1 | 3.86% |
| CCN(Cc1noc(C2CC2)n1)C(=O)c1onc2ccccc12 | 1.61% |
| Cc1n[nH]cc1CNC(=O)Nc1cccc(OCC(F)(F)F)c1 | 8.64% |
| Cn1ncc2c(NC3CN4CCC3CC4)nc(-c3ccncc3)nc21 (stereo not given) | 41.1% |
| CCc1ccc(C(=O)N2CC[C@](C)(O)C(C)(C)C2)[nH]1 | 2.43% |
| O=C(CC1COCCN1C(=O)c1cscn1)c1ccccc1 (stereo not given) | 6.24% |
| Cc1cc(C2CCCN(CCc3ccccn3)C2)n[nH]1 (stereo not given) | -10.4% |
| COc1cc2c(cc1CCC(=O)O)CCC2 | 1.11% |
| N#Cc1csc(CN(CC(=O)N2CCCC2)CC2CCCO2)c1 (stereo not given) | -6.26% |
| CCn1nc(C)cc1C(=O)N1C[C@@H]2C[C@@H](c3noc(C)n3)O[C@@H]2C1 | 8.06% |
| Cc1nc([C@@H]2C[C@@H]3CCN(C(=O)Cc4ccsc4)C[C@H]3O2)no1 | 1.85% |
| CCn1nc(CC(C)C)cc1C(=O)NCCCOC | -18.8% |
| COCCOCCNC(=O)c1ccc(N2CCC(C)=N2)cc1 | 7.42% |
| Cc1cn[nH]c1C1CCCCN1C(=O)CCc1c(C)n[nH]c1C (stereo not given) | -10.5% |
| FC(F)c1nnc2ccc(N3CCC4(CCCCC4)C3)nn12 | 1.47% |
| Cc1nn(C)c(N(C)C)c1CNCc1cccc(Cl)c1 | -8.27% |
